# Calb FLC: C. albicans growth inhibition with fluconazole, primary screen, CaCi-2 strain, Alamar Blue fluorescence. growth inhibition, % (test concentration not listed). C. albicans CaCi-2 (fluconazole-resistant clinical isolate) + fluconazole, 48 h. 300,000 tested, 0.57% active;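 active = growth inhibition above about 58% in most replicates, limit read from the data, passing the limit was not always enough; inconclusive = exactly half the replicates above a set limit; inactive = most replicates below a set limit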;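 also: all wells also contain fluconazole at 8 µg/ml as a sub-toxic cotreatment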
# MIN6 prolif: inducers of MIN6 beta-cell proliferation, primary screen, ATP luminescence, uHTS | AID 2380, 2010 | MIN6 cells proliferation, ATPlite luminescence, 48 h; cells starved in 0.2% serum; 100% = growth in 10% serum | 330,000 tested, 0.29% active | proliferation, % at 10 µM;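 active = compounds whose signal lies at least 3.5 SD above the mean of all wells on their plate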
# SR-BI DiI-HDL act: activators of SR-BI mediated DiI-HDL uptake, primary screen, ldlA[mSR-BI] CHO cells, DiI fluorescence. activation, % at 12.5 µM. 320,000 tested, 0.096% active. 3 h; 100 = double the neutral-control signal;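 active = mean replicate activation of at least 60% and every replicate at or above 60%; inconclusive = mean or all-replicate condition met, but not both; inactive = mean below 60% and not all replicates reaching 60%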
#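 system = CHO ldlA[mSR-BI] cells, LDL receptor-null, SR-BI overexpressing | medium = Ham's F12 with 0.5% BSA, HEPES 25 mM, pH 7.4 | probe or stimulus = DiI-HDL 10 µg/mL | compound dosing = single-point compound dose | incubation = compound exposure 3 h, 37 °C | technique = DiI fluorescence, bottom read | read-out = cell-associated DiI fluorescence as measure of HDL uptake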
# m5-HT2A agonist: mouse Htr2a agonists via beta-arrestin recruitment, primary screen, cell-based, luminescence; 5-hydroxytryptamine receptor 2A (Mus musculus), P35363; CHO-K1 mHTR2A beta-arrestin complementation; percent of 30 µM serotonin response; activation, % at 7.6 µM; 360,000 tested, 0.66% active;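 active = activation above a run cutoff, the mean activation of all tested compounds plus 3 SD, cut at about 14% in these data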
# SR-BI HDL uptake: inhibitors of SR-BI mediated HDL lipid uptake, primary screen, ldlA[mSR-BI] cells, fluorescence, single point; Scavenger receptor class B member 1 (Mus musculus), Q61009; ldlA[mSR-BI] CHO cells, DiI-HDL uptake fluorescence, 3 h; inhibition, % at 12.5 µM; 320,000 tested, 0.96% active;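 active = mean replicate inhibition of at least 70% and a set share of replicates each scoring 70 or more; inconclusive = meets just one of the two criteria; inactive = fails both criteria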
# Target sequence (Q61009 whole entry, looked up): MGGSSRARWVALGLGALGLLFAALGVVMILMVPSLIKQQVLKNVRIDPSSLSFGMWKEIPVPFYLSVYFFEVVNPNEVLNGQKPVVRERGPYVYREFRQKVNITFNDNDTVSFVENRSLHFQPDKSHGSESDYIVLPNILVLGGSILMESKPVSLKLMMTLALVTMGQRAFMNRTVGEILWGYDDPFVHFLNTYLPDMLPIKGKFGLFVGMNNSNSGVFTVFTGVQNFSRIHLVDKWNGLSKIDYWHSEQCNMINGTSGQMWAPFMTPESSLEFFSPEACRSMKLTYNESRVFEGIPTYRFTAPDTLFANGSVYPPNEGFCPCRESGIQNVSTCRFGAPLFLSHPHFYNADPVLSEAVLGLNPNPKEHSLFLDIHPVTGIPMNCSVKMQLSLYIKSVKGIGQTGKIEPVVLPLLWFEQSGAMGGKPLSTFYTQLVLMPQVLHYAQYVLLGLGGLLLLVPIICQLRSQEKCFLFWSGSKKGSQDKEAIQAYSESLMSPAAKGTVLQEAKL
# Insulin prom up: insulin promoter activators in MIN6 cells, imaging, high-content screening, mouse beta cells; MIN6 insulin promoter-GFP reporter; active compounds read high; z-score at 5 µM; 190,000 tested, 0.3% active;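 active = z-score above 3 at 5 µM with at least 500 cells counted in the well; inconclusive = wells under 500 cells, flagged as cytotoxic or low count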
# A number is an active result; – = inactive; ? = inconclusive; · = no result shown. This is a sample that favours compounds with a hit; in the whole collection about 2.4% have one here.
SMILES,Calb FLC,MIN6 prolif,SR-BI DiI-HDL act,m5-HT2A agonist,SR-BI HDL uptake,Insulin prom up
Cc1ccc(C(=O)NCc2ccco2)cc1S(=O)(=O)Nc1cccc(Cl)c1,113.1,–,–,–,–,–
Cc1cc(/C=N/n2c(COc3ccccc3C)nc3ccccc3c2=O)c(O)c([N+](=O)[O-])c1,91,–,–,–,144,–
COc1cccc(/C=N/NC(=O)c2cnccn2)c1,–,–,–,–,–,–
CCCc1cc(=O)oc2cc(OCC(=O)N3CCN(C(=O)C4COc5ccccc5O4)CC3)ccc12 (configuration not stated),–,–,–,–,87,·
COc1ccc(C)cc1NC(=O)c1cccc(-c2ccc(OC(C)=O)cc2)c1,–,–,–,–,77,·
O=C(Nc1cccc2ccccc12)c1cn(-c2ccccc2)nc1-c1cccs1,–,–,–,17,–,–
C(#Cc1ccccc1)C[N+]1(CC#Cc2cccc3ccccc23)CCCC1,90,–,–,–,–,?
COc1cc(NC(=S)NCCc2c[nH]c3ccccc23)c(OC)cc1Cl,–,–,–,–,73.3,–
CN=c1scc(-c2ccc([N+](=O)[O-])cc2)n1/N=C/c1ccco1,–,–,–,–,–,–
CC1=CC(=O)C(C(C)C)=C/C1=N/OS(=O)(=O)c1ccccc1,?,–,–,–,79.7,?
Cc1ccccc1-c1cnc2c(c1)C(=O)N([C@@H](C)CO)C[C@@H](C)[C@H](CN(C)Cc1ccccc1F)O2,·,·,·,–,·,·
Cc1ccc2nc(-c3ccc(NC(=S)NC4CC(C)(C)NC(C)(C)C4)cc3)sc2c1,74,–,–,–,–,–
CC(=O)Nc1ccc(NC(=O)C(C)OC(=O)c2cccc(S(=O)(=O)N3CCCCC3)c2)cc1 (configuration not stated),–,–,–,–,–,·
Cc1ccc2c(c1)C1C=CCC1C(C(=O)O)N2 (configuration not stated),–,·,·,·,·,–
COCCN(CCOC)Cc1cc(=O)oc2cc3c(cc12)CCC3,–,–,–,–,–,3.14
Cc1cc(C)c(S(=O)(=O)N(C)CC(=O)N2CCCC2)c(C)c1,·,·,·,–,·,·
O=C1C2CC=CCC2C(=O)N1Nc1ccccc1 (configuration not stated),–,–,–,–,–,–
O=C(N/N=C/c1cccn1-c1ccc(O)cc1)c1cccc2ccccc12,–,–,–,–,77.0,·
O=C(c1cc2ccccc2o1)N1CCN(Cc2ccc3c(c2)OCO3)CC1,–,–,–,–,–,·
CC(=O)N1CCOc2ccc(S(=O)(=O)NCCc3ccc(C)cc3)cc21,–,–,–,–,–,·
COc1ccc(C2C=C(c3cccs3)Nc3nc(CCCO)nn32)cc1 (configuration not stated),·,·,·,·,·,5.8
Cn1c(=O)c(=O)n(C)c2cc(N3CCOCC3)c(NS(=O)(=O)c3ccc(Br)cc3)cc21,–,–,–,–,–,·
CCOCCOCCC(C(=O)OCC)P(=O)(c1ccccc1)c1ccccc1 (configuration not stated),–,–,–,–,–,–
Cc1ccc(C)c(CC(=O)N2CCCCC2c2cc(C(=O)Nc3cccc(C#N)c3)no2)c1 (configuration not stated),·,·,·,–,·,·
CC(C)CNC(=O)c1cccc(NC(=O)c2ccc3c(c2)C(=O)N(C)C3=O)c1,–,–,–,–,81.1,·
SMILES,Calb FLC,MIN6 prolif,SR-BI DiI-HDL act,m5-HT2A agonist,SR-BI HDL uptake,Insulin prom up
CC(=O)Nc1c(Cl)c2c(c(Cl)c1Br)-c1ccc(Cl)cc1C2,·,·,–,–,–,·
C=CCOc1ccc(C2OC34CCCCC3C(C#N)(C#N)C2(C#N)C(=N)O4)cc1 (configuration not stated),–,–,–,–,–,–
COc1ccc2oc(/C=C/N(C)C)c(C(=O)c3ccc(Cl)cc3)c2c1,–,–,–,–,77.7,–
NS(=O)(=O)c1cccc(C(=O)OCC(=O)NC2CCCc3ccccc32)c1 (configuration not stated),·,–,–,–,–,·
COc1ccc2nc3cc([N+](=O)[O-])ccc3c(NNc3ccc([N+](=O)[O-])cc3)c2c1,·,·,–,–,121.1,·
COc1cc(OC)cc(-c2cc3cc(F)ccc3cn2)c1,·,–,–,–,74,·
NC(=S)N/N=C/c1ccc(-c2cc(Cl)cc(Cl)c2)o1,?,–,–,–,77.9,–
CC(C)(C)NC(=O)C1C(c2ccccc2)=Nc2ccccc2N1C(=O)c1ccc(C(F)(F)F)cc1 (configuration not stated),·,·,·,–,·,·
NC(=S)N/N=C/c1ncc(C(F)(F)F)cc1Cl,–,–,–,–,73,–
CCCCC[n+]1cccc2c3ccccc3ccc21,–,–,–,–,–,–
N#C/C(=C/c1ccc(N2CCOCC2)o1)c1ccc(Cl)cc1,–,·,–,–,85,·
Cc1ncc(CO)c(/C=N/NC(=S)Nc2ccc(Cl)c(Cl)c2)c1O,110,–,–,–,–,–
COc1cc(NC(=O)c2ccc(Cl)cc2Cl)ccc1-c1cc2ccccc2oc1=O,–,–,–,–,84,·
CC(=O)Nc1ccc(C(=O)N/N=C/c2ccccc2OCc2ccccc2)cc1,–,–,–,–,79.4,–
CCOc1cc([N+](=O)[O-])cc(/C=N/NC(=O)c2c(-c3ccccc3)noc2C)c1O,–,–,–,–,72.0,·
CC(=O)c1c(C)[nH]c(C(=O)Nc2cccc(S(=O)(=O)N3CCCC3)c2)c1C,·,–,–,–,74,·
CC1CC(C)CN(c2nc(N(C)c3ccccc3)nc(N)c2[N+](=O)[O-])C1 (configuration not stated),–,–,–,–,–,–
O=C(NCc1cccc(Cl)c1)c1ccc(-n2cncn2)c2ccoc12,·,·,·,–,·,·
O=c1c2ccccc2nc(COc2ccccc2)n1/N=C/c1cc([N+](=O)[O-])ccc1O,–,–,–,–,130,–
COc1cc2c(cc1NC(=O)c1cc(-c3ccncc3)nc3ccccc13)oc1ccccc12,–,–,–,–,82.9,–
COC(=O)c1c(C(=O)OC)c(-c2ccc(C)cc2)n2c1CCC2,–,–,–,–,–,–
COc1ccc(CCNC(=O)COc2coc(CN3c4ccccc4CC3C)cc2=O)cc1OC (configuration not stated),–,–,–,–,85.0,·
C/C(=N\NC(=O)c1cc(-c2cccs2)nc2ccccc12)c1ccccn1,95,–,–,–,–,–
O=C(NC(=S)NNC(=O)c1ccccc1O)c1cccnc1,–,–,–,–,124,–
COCCn1c(-c2ccsc2)nc2c1c(=O)[nH]c(=O)n2CC(C)C,–,–,–,–,–,–
Cc1ccc2ccccc2[n+]1CCCS(=O)(=O)[O-],–,–,–,–,–,–
COc1ccc(C(=O)Nn2c(C)nc3ccccc3c2=O)cc1[N+](=O)[O-],–,–,–,–,–,·

# Compound activity (PubChem BioAssay)
